Assay outcomes: PubChem BioAssay, several laboratories
Yeast lifespan up = extends the lifespan of yeast | S. cerevisiae growth with nicotinamide, OD615; deaD strain in restrictive glucose medium | inhibition of the nicotinamide effect, % at 10 µM | 0.68% of 130,000 active | AID 775;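 active = inhibition above a set limit, placed 3 SD over the median of all compounds, cut at about 26% in these data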
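Assay system: engineered S. cerevisiae DeaD replicative-lifespan strain, galactose-grown log-phase cells; Buffer or medium: CSMM-D glucose medium, restrictive; Probe or stimulus: nicotinamide 1.5 mM; Compound: single dose 10 µM compound, 0.25% DMSO; Schedule: 4 h preincubation then 48 h treatment at 30 °C; Technique: OD615 measurement.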
Rad51 HR inh = blocks human Rad51 in homologous recombination; Q06609; inhibition, % at 10 µM; hRad51 DNA strand exchange, fluorescence dequenching; 0.085% of 200,000 active; AID 1385;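 active = inhibition above 40% at the single screening dose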
Target sequence (Q06609 whole entry, looked up): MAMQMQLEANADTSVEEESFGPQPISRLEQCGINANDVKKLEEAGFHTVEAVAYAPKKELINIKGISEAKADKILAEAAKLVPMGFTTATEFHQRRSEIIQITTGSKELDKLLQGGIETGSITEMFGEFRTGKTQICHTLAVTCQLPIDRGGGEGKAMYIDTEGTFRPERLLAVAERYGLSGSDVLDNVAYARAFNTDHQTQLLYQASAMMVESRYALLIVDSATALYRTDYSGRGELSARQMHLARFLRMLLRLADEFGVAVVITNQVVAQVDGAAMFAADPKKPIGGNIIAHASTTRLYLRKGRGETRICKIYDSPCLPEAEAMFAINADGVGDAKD
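Assay system: Human Rad51 nucleoprotein filaments preassembled on unlabelled ssDNA | Reagent: Donor/quencher-labelled 47-bp dsDNA substrate | Doses: One concentration, 10 µM final | Times: 37 °C 15-min filament assembly, 30-min compound preincubation, 15-min exchange | Technique: Fluorescein emission 520 nm, excitation 485 nm | Benchmarks: Plate control and blank wells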
BB579 growth dn = yeast BB579 growth reduction in restrictive medium. S. cerevisiae BB579 growth, OD615, 48 h. AID 804. inhibition, % at 10 µM. 0.51% of 140,000 active;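 active = inhibition above a set limit, 3 SD over the mean compound inhibition, cut at about 44% in these data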
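System: DeaD yeast strain BB579; buffer or medium: CSMM-D dextrose restrictive medium; technique: OD at 615 nm; schedule: 4 h cell preincubation, 48 h compound exposure, 30 °C humidified; doses: single 10 µM dose; controls: amphotericin B 10 µg/mL, positive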
Arbovirus anti = antivirals against arbovirus infection. arbovirus infection cell-based antiviral screen. inhibition, % at 10 µM. 0.37% of 200,000 active. AID 1251; in the data active = inhibition above about 30%
Measles CPE = protection of cells from measles virus; Measles virus-infected cells, CPE protection, absorbance; protection (pct of control), % at 4 µM; AID 841; 1.5% of 140,000 active; in the data active = protection mostly above about 24%, no sharp cut-off; inactive = mostly below about 26%
HMGR II inh = E. faecalis class II HMG-CoA reductase inhibition | inhibition, % at 10 µM | purified E. faecalis HMGR, NADPH absorbance 340 nm kinetic | 0.41% of 190,000 active;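 active = inhibition above a set limit, the median over all tested compounds plus 3 SD, cut at about 9.5% in these data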;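 note: enzyme runs in reverse so mevalonate oxidation gives rising NADPH absorbance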
Hits are given with their value; i = inactive; nt = no result given. The list is not random: actives were taken first. Their share in the collection is about 2.4%.

SMILES	Yeast lifespan up	Rad51 HR inh	BB579 growth dn	Arbovirus anti	Measles CPE	HMGR II inh
Cc1cc(C)c(C2=NOC(O)(C(F)(F)F)C2)c(=O)[nH]1 (stereo unspecified)	i	nt	i	i	26.8	i
CN(C)C=C1C(=O)N(C2CCCCC2)C(=O)N(C2CCCCC2)C1=O	39.2	i	i	i	i	i
COCCNCCOc1ccc(C(C)(C)c2ccccc2)cc1	i	nt	i	i	i	i
CC(C)(C)NC(=S)/N=C(\N)N[N+](=O)[O-]	nt	i	nt	i	nt	i
CCOC(=O)[C@@]1(C#N)[C@@H]2C=CC(C(N)=O)=CN2[C@@H](C(N)=O)[C@@H]1c1cccc(Cl)c1	i	i	i	i	46.9	i
O=C(/C=C/c1ccccc1)c1c(O)n(CCc2ccccc2)c(=O)[nH]c1=O	i	i	i	i	i	i
CC1CCN2c3nc4ccccn4c(=O)c3CC3(C(=O)N(C)C(=O)N(C)C3=O)C2C1 (stereo unspecified)	i	i	i	i	i	i
O=c1[nH]c(=O)n(C2CCCCC2)c(O)c1/C=C/C=Nc1ccccc1	nt	i	nt	nt	nt	nt
CC(C)(C)c1cc([N+](=O)[O-])cc(C(C)(C)C)c1O	nt	i	nt	i	nt	i
Cc1c2cnn(CC(=O)N3CCC4(CC3)OCCO4)c(=O)c2c(C)n1Cc1ccccc1F	i	i	i	i	i	12.4
Cc1ccc(-n2c(O)c(/C=N/c3ncc(Br)cc3Br)c(=O)[nH]c2=O)cc1	nt	i	nt	i	nt	10.0
N[C@@H](Cc1c[nH]c2ccccc12)c1nnc(SCc2ccc(F)cc2)o1	i	i	i	i	i	i
Cc1cccc(-n2c(O)c(C=Nc3ccc(Br)cn3)c(=O)[nH]c2=O)c1	nt	i	nt	i	nt	i
N[C@@H](Cc1c[nH]c2ccccc12)c1nnc(SCc2ccccc2)o1	i	i	i	i	44.8	i
COc1ccc(CC[n+]2cc(/N=C(\C)[O-])on2)cc1OC	i	i	i	i	34.6	i
CCCCn1c(=O)c(C(=O)Nc2cnccn2)c(O)c2ccccc21	79.7	i	i	i	i	i
Cc1ccsc1C(=O)C1CCCN(Cc2cnc(N3CCCC3)s2)C1 (stereo unspecified)	nt	i	nt	i	nt	i
O=C1/C(=C/c2ccc3c(c2)OCO3)N2CCC1CC2	i	i	i	i	i	i
CC12CCC3C(CCC4C/C(=N/O)CCC43C)C1CCC2O (stereo unspecified)	i	i	i	i	41.1	i
C[C@]12CC[C@@H](O)C[C@@H]1CC[C@@H]1[C@@H]2CC[C@]2(C)[C@@H](O)CC[C@@H]12	28.8	i	i	i	i	i
CN1CCC2(CC1)C(C#N)=C(N)NC(S)=C2C#N	40.0	i	i	i	i	i
O=C1NC(=O)N(c2ccccc2)C(=O)/C1=C/c1ccc(Sc2ccccc2)o1	31.7	i	i	i	i	i
Cc1nn(Cc2c(Cl)cccc2Cl)c(Cl)c1C(=O)O	nt	i	nt	i	nt	i
Cc1ncc(CN2CCCC(C(=O)c3ccc(C(C)(C)C)cc3)C2)s1 (stereo unspecified)	nt	i	nt	i	nt	i
O=[N+]([O-])c1ccc2nc(N3CCNCC3)ccc2c1	nt	i	nt	nt	nt	nt
SMILES	Yeast lifespan up	Rad51 HR inh	BB579 growth dn	Arbovirus anti	Measles CPE	HMGR II inh
CN1C(=O)N(C)C(=O)C2(Cc3c(nc4ccccn4c3=O)N3CCc4ccccc4C32)C1=O (stereo unspecified)	i	i	i	i	39.8	i
CCCCn1c(NS(=O)(=O)c2ccc(C)cc2)c(C(=O)OCC)c2nc3ccccc3nc21	93.2	i	i	i	i	i
CCOc1ccc2oc(C(=O)NN3C(C)CCCC3C)c(C)c2c1 (stereo unspecified)	nt	i	nt	i	nt	i
O=C1/C(=C\c2ccc([N+](=O)[O-])cc2)N2CCC1CC2	35.4	i	i	i	i	i
O=P(OCC(F)(F)C(F)F)(N1CCOCC1)N1CCOCC1	i	88.5	i	i	i	i
Fc1ccc(Cn2nnnc2C(c2ccc(Cl)cc2)N2CC=C(c3ccc(F)cc3)CC2)cc1 (stereo unspecified)	i	i	i	i	40.9	i
COc1cc(/C=C/C(=O)c2c(O)n(CCc3ccccc3)c(=O)[nH]c2=O)ccc1O	i	i	i	46.2	i	i
Cc1cc(NC(=O)CCl)on1	nt	i	nt	i	nt	i
COC(=O)C(O)(c1c[nH]c2ccccc12)C(F)(F)F (stereo unspecified)	i	i	i	i	i	i
Cc1ccc(CC2C(=O)N(C)C(=O)N(C)C2=O)s1	i	i	i	81.5	i	i
Cc1ccnc(-n2c(C)cc(C=C3C(=O)N(C)C(=S)N(C)C3=O)c2C)c1	29.6	i	i	i	i	i
COc1ccc(C(=O)C2CCCN(Cc3cnc(C)s3)C2)c(OC)c1 (stereo unspecified)	nt	i	nt	i	nt	15.9
CCn1c(O)c(C=Nc2ccc(N3CCOCC3)cc2)c(=O)n(CC)c1=S	i	i	i	i	35.1	i
COc1ccc(CN2C(=O)NC(=O)/C(=C/c3ccc([N+](=O)[O-])s3)C2=O)cc1	nt	i	nt	nt	nt	nt
COC(=O)C(O)(c1cn(C)c2ccccc12)C(F)(F)F (stereo unspecified)	i	nt	i	i	46.0	i
CCCC[n+]1cc(/N=C(\[O-])OC)on1	i	i	i	i	i	i
CCN1CCC2(CC1)NC(=O)c1ccccc1O2	nt	nt	nt	i	nt	i
CC(C)(C)P(=O)(N1CCOCC1)N1CCOCC1	nt	i	nt	i	nt	i
CC/C(=N\Nc1ccccc1)c1c(O)n(C)c(=O)n(C)c1=O	i	i	i	i	28.3	i
Cc1cc(/C=C2\C(=O)NC(=O)N(c3cccc(Br)c3)C2=O)c(C)n1C	i	i	i	i	39.0	i
O=C(c1cc(F)ccc1F)C1CCCN(CCCc2ccccc2)C1 (stereo unspecified)	nt	nt	nt	i	nt	9.6
CN(N)N=Nc1nc2c([nH]1)c(=O)n(C)c(=O)n2C	nt	i	nt	nt	nt	nt
Nc1cc(Cl)c2nonc2c1[N+](=O)[O-]	37.1	i	i	i	i	i
